Source: PubChem BioAssay (several laboratories)
Shown is part of a subset that was picked to be rich in hits.
VLA-4 inh: inhibition in a human VLA-4 binding assay; P13612; VLA-4 expressing cells, ligand binding flow cytometry; inhibition, % (about 7 µM as worked out from the volumes in the protocol); 330,000 tested, 0.2% active; AID 2557; in the data active = inhibition above about 50%
XBP1 UPR activ: adaptive UPR (XBP1) activation; CHO-XBP1 luciferase reporter, IRE1-XBP1 UPR activation, luminescence; percent of tunicamycin response, DMSO as zero; activation, % at 20 µM; 330,000 tested, 0.33% active; AID 463104;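 active = versus positive control, 20 µM dose yields 30% or more activation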;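 also: 100% = tunicamycin at 10 µg/mL and 0% = DMSO only wells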
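Test system: CHO-XBP1 luciferase reporter cells | Buffer or medium: Serum-containing F12 medium, 10% FBS | Schedule: 6 h compound exposure at 37 °C, 5% CO2 | Detection: Steady-Glo luciferase glow luminescence, 10 min after reagent addition | Read-out basis: Activation, % of tunicamycin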
CHOP UPR activ: apoptotic UPR (CHOP) activation | CHO-CHOP luciferase reporter, luminescence; percent of tunicamycin response over DMSO baseline | activation, % at 10 µM | 330,000 tested, 0.34% active | AID 449763;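 active = at 10 µM dose, activation of 40% or more, normalized to positive control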;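 also: 100% = tunicamycin at 10 µg/mL and 0% = DMSO alone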
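System: CHO-CHOP luciferase reporter cell line | Buffer or medium: F12 medium containing 10% fetal bovine serum | Doses: One dose, 10 µM in 0.5% DMSO | Times: 6 h compound exposure at 37 °C after overnight seeding | Signal: Luciferase luminescence | Read-out: % activation vs tunicamycin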
Beta2AR agonist: human beta-2 adrenergic receptor agonism by FAP; 340,000 tested, 0.43% active; P07550; Am2.2-beta2AR cells, FAP receptor internalization, flow cytometry; response, % (no concentration beside the values);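 active = response above a set limit, near 3 SD of response in nonfluorescent compounds, cut at about 42% in these data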
CHOP inh: CHOP inhibition in unfolded protein response; CHO-K1 CHOP-promoter luciferase, tunicamycin-induced, 15-18 h; inhibition, % at 10 µM; 220,000 tested, 3.8% active;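 active = compounds that reduced the stress-induced luciferase reporter signal by more than about 70% of percent inhibition, limit read from the data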;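 also: 0% = tunicamycin plus vehicle and 100% = wells without tunicamycin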
* marks the source's active call; other numbers are inactive results; x = no result given.

SMILES | VLA-4 inh | XBP1 UPR activ | CHOP UPR activ | Beta2AR agonist | CHOP inh
COCCn1c(=NC(=O)c2ccc3c(c2)OCCO3)sc2cc(S(N)(=O)=O)ccc21 | 25 | 0 | 1 | 15 | 38
CCc1c(C)nc(N2CCN(c3ccccc3F)CC2)[nH]c1=O | -5 | -6 | 1 | 10 | x
CCCCn1c(N)c(N(CCOC)C(=O)COC(=O)CCOc2ccccc2)c(=O)[nH]c1=O | 15 | -3 | 1 | 12 | x
CCC(C)Oc1cc(-c2ccnc(Nc3cccc(Cl)c3)n2)ccn1 (centres undefined) | 15 | -6 | -2 | 18 | 93*
COc1cccc(/C=N/Nc2nc(Nc3ccc([N+](=O)[O-])cc3)nc(N3CCCC3)n2)c1O | -3 | 8 | 7 | 10 | 89*
CCOc1cccc2cc(-c3cn4cc(C)ccc4n3)c(=O)oc12 | 12 | 1 | -1 | -6 | 83*
O=C(CCC1CCCC1)N1CCN(C(=O)COc2ccccc2)CC1 | 12 | -3 | 0 | 2 | 75*
COc1cc(/C=C(/C#N)c2nc3ccccc3[nH]2)ccc1Oc1ncccc1[N+](=O)[O-] | 20 | 21 | 11 | -3 | 92*
CCCCCc1nc2sc3c(c2c(=O)n1NC(=O)c1ccc([N+](=O)[O-])cc1)CC(C)(C)OC3 | 10 | -1 | 1 | 13 | 76*
Cc1cc(O)c(C(C)C)cc1C1(c2cc(C(C)C)c(O)cc2C)OC(=O)c2ccccc21 | -25 | -7 | 23 | 11 | 106*
N#C/C(=C\c1cccc([N+](=O)[O-])c1)C(=O)NCc1ccc(Cl)cc1 | x | x | x | 42 | 92*
COCC(=O)N/N=C/c1c(C)[nH]n(-c2ccccc2)c1=O | 15 | -2 | 7 | -5 | 73*
COC(=O)c1ccccc1NC(=O)c1nc(S(=O)(=O)Cc2ccccc2)ncc1Cl | 39 | -10 | -11 | 52* | x
O=c1c2ccccc2sn1-c1ccc(S(=O)(=O)N2CCCC2)cc1 | 19 | -1 | 9 | -6 | 87*
Cc1ccc(C)c(S(=O)(=O)N/N=C/c2cccnc2)c1 | 12 | -2 | 1 | 0 | 72*
COc1cccc(Nc2ncnc3ccccc23)c1 | 5 | -2 | 4 | -4 | 7
Cc1cccc(NC(=S)N/N=C/c2c[nH]c3ccccc23)c1 | 5 | -1 | 2 | 12 | 91*
O=C(CCl)Nc1cccc(S(=O)(=O)N2CCCCCC2)c1 | -1 | -1 | 15 | -2 | 93*
CCOc1ccc2nc(NCCNC(=O)Nc3ccccc3)c(C#N)cc2c1 | 13 | x | x | -23 | 83*
Cc1ccc(CSCC(=O)N/N=C/c2sccc2C)cc1 | -4 | 4 | 0 | -3 | 95*
O=C(Nc1ccc2oc(-c3cccnc3)nc2c1)c1ccco1 | 0 | 2 | 3 | -16 | -3
COc1ccccc1NC(=O)C(C)OC(=O)c1nc2nc(C)cc(C)n2n1 (centres undefined) | 0 | -4 | 1 | -3 | x
Nc1nc(F)nc2c1ncn2[C@@H]1O[C@H](CO)[C@@H](O)[C@@H]1O | 19 | -4 | -2 | 6 | 23
Cc1cc(Cl)ccc1Oc1nc(-c2ccccc2)ncc1S(C)(=O)=O | 0 | 0 | -2 | -7 | 79*
Cc1ccc2nc(C(Cl)(Cl)Cl)nc(N/N=C/c3ccc([N+](=O)[O-])cc3)c2c1 | x | x | x | -4 | x
SMILES | VLA-4 inh | XBP1 UPR activ | CHOP UPR activ | Beta2AR agonist | CHOP inh
O=C(CC1CCCC1)Nc1cc(C(F)(F)F)ccc1-n1cncn1 | -27 | -1 | -1 | 12 | x
N#CCSc1nnc(-c2sc3ccccc3c2Cl)o1 | 31 | -1 | 5 | 5 | 61
COc1ccc(OC)c(S(=O)(=O)N2CCC(C(=O)NC3CC3)CC2)c1 | 5 | 0 | 0 | -2 | x
CC1(C)C(=O)Nc2ccccc2N1C(=O)COc1cc(Cl)ccc1Cl | -2 | -3 | -3 | -18 | x
O=C1c2ccccc2C(=O)C1c1ccccn1 | 4 | 0 | 2 | -8 | 27
CC1Cc2ccccc2N1C(=O)CSc1nnc(Cn2nnc3ccccc32)n1C (centres undefined) | 10 | -2 | 1 | 0 | 72*
COc1ccc(/C=C/C(=O)O)cc1S(=O)(=O)NCc1cccnc1 | 11 | -5 | -2 | 14 | x
CCN(CC(=O)NCc1cccs1)C(=O)Cc1ccc(C)c(C)c1 | -4 | -2 | 3 | 0 | x
CCOC(=O)c1sc(Nc2ccccc2)nc1C | -10 | 4 | 4 | -2 | 32
Cc1cc2occ(CC(=O)Nc3nnc(C4CC4)s3)c2cc1C | 15 | 2 | 1 | -9 | 90*
CSc1ccc(CN2C(=O)NC3(CCCCCCC3)C2=O)cc1 | 12 | -5 | -2 | 7 | -3
NS(=O)(=O)c1ccc(N=Nc2ccc(O)c3ncccc23)cc1 | 3 | 3 | 21 | 15 | x
CC(CCc1ccccc1)NC(=O)c1ccc(NC(=O)c2ccccc2)cc1 (centres undefined) | 8 | -5 | -2 | -3 | 85*
Cc1ccc(-c2nc(-c3cccnc3)no2)c(C)c1 | -2 | 1 | 3 | -11 | 73*
Cc1ccccc1Nc1nc(-c2cccnc2)nc2ccccc12 | -8 | 5 | 0 | -8 | 37
CCc1nnc(NC(=O)CCC(=O)Nc2ccc(OC)cc2OC)s1 | 1 | -3 | 0 | 3 | x
CC(C)(C)c1ccc(/C=N/Nc2ccc(C(=O)O)cc2)cc1 | 3 | -5 | -9 | 2 | 83*
COc1ccc(OCC(O)CN(CCO)CC(O)Cn2ccc3ccccc32)cc1 (centres undefined) | 10 | -2 | 3 | 4 | 14
O=C(Nc1cc(Cl)ccc1N1CCOCC1)C1=COCCO1 | 5 | -4 | -1 | -12 | x
Cc1nc2c3cc(F)ccc3n(Cc3ccccc3F)c2s1 | 11 | 7 | -1 | 0 | 11
CCCC1CCC(c2nc(-c3cccnc3)no2)CC1 (centres undefined) | 1 | 6 | 5 | -10 | 89*
O=C1CC(C(=O)Nc2ccccc2)C2(CCCC2)O1 (centres undefined) | -4 | 0 | 0 | -3 | -13
Cc1ccc(CNC(=O)COC(=O)c2cc(C)oc2C)cc1 | 6 | 0 | -1 | -1 | x
Cn1c2ccccc2c2cnn(CC(=O)Nc3ccc(F)cc3F)c(=O)c21 | 11 | -3 | 1 | -2 | 88*
C=CCC[C@@H](Cc1ccc(F)cc1)C(=O)OC[C@@H](NC(=O)[C@H](CC=C)CC(=O)NCCO)C(C)(C)C | 4 | -2 | 2 | -11 | x
COc1ccc(C2C3=C(CC(C)(C)CC3=O)Oc3ncn(CC(C)C)c(=N)c32)cc1 (centres undefined) | 12 | -2 | 0 | -6 | 6
C/C(=N\NC(=O)CNc1cccc(Cl)c1C)c1cccs1 | -14 | -1 | 1 | -6 | 92*
COc1ccc(/C=N/Nc2snc(SC)c2C#N)cc1OC | -5 | 15 | 9 | 12 | 76*
